Assay outcomes from PubChem BioAssay.
STAT3 act: activators of IL-6 induced STAT3 signaling; AID 871; activation (% of control), % at 5.6 µM; U3A cells, IL-6 STAT3-luciferase reporter, luminescence; 100% = signal with IL-6 EC80 alone; hit rate 0.91% among 190,000;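 active means activation above the screen-wide mean of compound activation plus 3 SD, cut at about 130% in these data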;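 further: 0% = background luminescence of wells with medium and substrate only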
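System – human U3A cells carrying STAT3-luciferase construct · Probe or stimulus – Interleukin-6, 33 ng/mL · Schedule – compound 1 h, then IL-6 6 h at 37 °C · Signal – luminescence from STAT3-driven luciferase reporter · Evaluation – percent of IL-6-only median luminescence · Benchmarks – IL-6-only high control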
NF-kB neuron act: NF-kB expression increase, human neuronal cells | fold change at 12.5 µM | hit rate 1.6% among 190,000 | NF-kB reporter expression; active compounds read high; in the data active means fold change above about 3.3
STAT3 blocker: reduces IL-6 driven STAT3 reporter signal; U3A cells, IL-6 STAT3-luciferase reporter, luminescence; host cell line lacks STAT1; inhibition, % at 5.5 µM; hit rate 0.89% among 190,000;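 active means inhibition above the mean inhibition across all screened compounds plus 3 SD, cut at about 44% in these data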;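 further: 0% = DMSO only wells and 100% = 100 µM nifuroxazide control wells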
APP 5'UTR act: activates APP 5'UTR luciferase reporter; SH-SY5Y APP 5'UTR luciferase reporter, luminescence; zero percent = DMSO vehicle wells; activation, % at 2 µM; hit rate 1% among 190,000;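 active means activation above a set limit, based on mean plus 3 SD of controls, cut at about 140% in these data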
STAT1 activator: activators of IFN-gamma induced STAT1 signaling; NIH 3T3 STAT1-luciferase reporter, luminescence; 100% = IFN-gamma alone, no compound; activation (% of control), % at 5.5 µM; hit rate 2.6% among 200,000; AID 932;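 active means activation above the screen-wide mean activation plus 3 SD, cut at about 130% in these data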;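 further: raw ratio to IFN-gamma control signal so 100% means no change and 0% no light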
STAT1 inh: inhibitors of IFN-gamma induced STAT1 signaling; NIH 3T3 STAT1-luciferase reporter, luminescence; inhibition, % at 5.5 µM; hit rate 0.35% among 200,000;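 active means inhibition above a set limit, the mean inhibition across all tested compounds plus 3 SD, cut at about 34% in these data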;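 further: 0% = IFN-gamma with DMSO and 100% = IFN-gamma with 300 µM nifuroxazide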
STAT1 act conf: STAT1 activation, confirmation assay | shares compounds with STAT1 activator | NIH 3T3 STAT1-luciferase reporter, IFN-gamma potentiation, luminescence; 100% = IFN-gamma EC80 alone, no compound | activation (% of control), % at 5.7 µM | hit rate 97% among 1,200;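 active means activation above a set limit carried over from the earlier primary STAT1 screen, cut at about 140% in these data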;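 further: simple ratio to median IFN-gamma plus DMSO wells so 0% means no light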
NFkB act: NF-kappaB activation in STAT1 activator counter-screen. HEK293T NF-kB luciferase reporter, TNF-alpha stimulated, luminescence; 100% = TNF-alpha with vehicle only. shares compounds with STAT1 activator. hit rate 43% among 1,200. AID 1306. activation (% of control), % at 5.7 µM;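 active means activation above the mean of solvent-only control wells plus 3 SD, set per campaign, cut at about 130% in these data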;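 further: TNF-alpha given at a submaximal dose yielding about 80% of full reporter signal; values are well signal over median control so 100% means no change and 0% no light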
STAT3 act 2: counter-screen for STAT1 activators: human STAT3 activation; shares compounds with STAT1 activator; U3A cells STAT3-luciferase reporter, IL-6, luminescence; cells lack STAT1; 100 = IL-6 alone, no compound effect; activation (% of control), % at 5.7 µM; hit rate 46% among 1,200; AID 1316;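 active means activation above the solvent-only control well mean plus 3 SD, set per plate batch, cut at about 110% in these data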;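 further: 0% = no luminescence and 100% = median IL-6 plus DMSO wells; higher means more STAT3 reporter activation so hits are non-selective activators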
The depositor's hits bear a star; / = no result given. The list is not random: actives were taken first. Their share in the collection is about 4.9%.

SMILES	STAT3 act	NF-kB neuron act	STAT3 blocker	APP 5'UTR act	STAT1 activator	STAT1 inh	STAT1 act conf	NFkB act	STAT3 act 2
COc1c([N+](=O)[O-])c(=O)n(-c2ccccc2)c2ccccc12	99.7	0.9	-2.3	-11.4	106.2	-7.0	/	/	/
Cn1cnc2cc(NCc3cccs3)ccc21	100.0	1.9	3.5	12.9	112.0	-14.2	/	/	/
COCCn1c(C)cc(C(=O)CSc2nc3ccccc3o2)c1C	74.2	1.84	33.4	177.3*	157.7*	-63.0	215.5*	121.0	107.0
COc1cc(C)ccc1OCCCOc1ccccc1Br	98.2	2.09	9.8	81.6	127.7	-31.0	/	/	/
CC(=O)Nc1cccc(-c2csc(Nc3ccc(C)cn3)n2)c1	79.1	7.59*	23.6	206.1*	216.8*	-128.0	329.1*	139.4*	99.2
CC(=O)Nc1ccc(N=Nc2ccc(O)cc2)cc1	93.0	9.15*	6.0	80.8	152.2*	-58.7	154.8*	124.2	110.7*
Cc1ccc(NC(=S)N=Nc2c(O)[nH]c3ccccc23)cc1	86.2	1.41	22.3	-27.9	122.0	-25.3	/	/	/
CCN(CC)S(=O)(=O)c1ccc(NC(=O)COC(=O)c2ccc(-n3nc(C)cc3C)cc2)cc1	98.8	1.28	1.5	-8.6	96.9	-0.9	/	/	/
CCOC(=O)c1c(C)[nH]c(N=Nc2ccc(C)cc2)c1C	98.1	4.07*	6.8	140.8*	154.2*	-58.5	230.3*	146.5*	102.2
COc1ccc(-c2nnn(Cc3ccccc3F)n2)cc1	103.0	2.94	-1.4	117.8	163.0*	-64.5	176.2*	133.3*	114.4*
CCN(CC)c1ccc(/C=N/NC(=O)c2ccco2)cc1	80.7	6.3*	24.6	-48.6	165.4*	-73.4	216.9*	119.0	97.9
CN(C(=O)COC(=O)c1ccc(=O)n(Cc2ccccc2)n1)c1ccccc1	97.8	1.44	7.1	-15.9	95.0	4.1	/	/	/
O=C(c1ccc(F)cc1)c1cnc(Nc2ccccc2)s1	109.3	2.44	-8.8	125.8	152.8*	-57.6	203.1*	134.9*	124.5*
CCOC(=O)c1c(C)[nH]c(C=Nc2ccc(OC)cc2)c1O	101.5	1.78	2.0	-2.6	120.2	-20.0	/	/	/
Cc1scc(C(=O)N/N=C/c2ccc(OC(C)C)cc2)c1C	106.7	0.62	-1.6	28.1	106.3	-6.9	/	/	/
C/C(=N\NC(=O)c1cccs1)C(C)(C)C	107.5	1.95	-6.0	88.7	158.5*	-66.6	116.7	110.0	113.0*
NC(=O)C[n+]1cccc2ccccc21	111.6	1.06	-2.8	17.1	97.0	-0.2	/	/	/
C/C(=N/NC(=O)CCCOc1ccc(Cl)cc1Cl)c1ccc(C)o1	114.4	1.16	-20.1	4.2	104.3	-4.8	/	/	/
COc1ccc(-n2nc3ccccc3n2)cc1	109.3	1.52	-7.5	11.4	116.5	-17.7	/	/	/
O=C(NCC1CCCN(Cc2ccc3nonc3c2)C1)c1cccc(C(F)(F)F)c1 (configuration not stated)	95.2	1.04	7.3	12.2	88.6	11.2	/	/	/
CCOC(=O)c1sc(NC(C)=O)cc1C	96.3	1	3.6	9.9	98.4	-1.1	/	/	/
COc1ccc(Oc2c(C=O)c3ccccc3n2C)cc1	107.2	1.13	-3.2	-2.9	92.7	7.9	/	/	/
O=c1c2ccccc2nc2c3ccccc3c(Cl)nn12	98.5	0.95	7.5	-3.9	95.9	4.3	/	/	/
COc1ccccc1-n1ccnc1SCC(=O)NCc1ccco1	94.7	1.2	14.2	10.9	100.4	-0.2	/	/	/
Cc1ccn2c(c1)nc(=S)n2C(=O)c1ccccc1	112.8	1.13	-10.6	189.3*	283.3*	-202.0	517.8*	184.7*	137.9*
SMILES	STAT3 act	NF-kB neuron act	STAT3 blocker	APP 5'UTR act	STAT1 activator	STAT1 inh	STAT1 act conf	NFkB act	STAT3 act 2
CCC/C=N/Nc1nc2ccccc2s1	111.7	6.05*	-5.4	82.2	163.2*	-70.7	224.7*	142.6*	127.4*
O=c1c2c(-c3ccccc3)csc2nc2n1CCC2	96.5	1.06	7.4	-9.1	99.7	0.3	/	/	/
Cc1nc2cc(NC(=O)N3c4ccccc4CC3C)ccc2n1C (configuration not stated)	72.6	4.02*	35.4	/	151.2*	-34.5	217.9*	132.1	132.2*
Cn1cccc1/C=C1\SC(=O)N(c2ccccc2)C1=O	85.8	2.83	19.1	117.4	159.4*	-66.5	190.4*	128.6	101.7
CCOc1ccc(NC(=O)c2cccs2)c([N+](=O)[O-])c1	106.5	3.01	2.7	58.2	152.1*	-58.0	189.4*	132.8	105.4
Cc1ccc(NP(=O)(c2ccc(N(C)C)cc2NC(=O)c2cccs2)N2CCOCC2)cc1Cl (configuration not stated)	127.2	0.69	-38.6	16.3	96.5	3.8	/	/	/
COc1cccc(C(=O)Nc2ccc(C3CC3(Cl)Cl)cc2)c1 (configuration not stated)	89.1	5.73*	16.5	94.1	152.4*	-59.5	192.7*	143.3*	104.4
Cc1ccc(/C(O)=C2\C(=O)C(=O)N(CC(C)O)C2c2ccccn2)cc1 (configuration not stated)	99.5	1.15	3.0	15.8	98.6	-0.2	/	/	/
Fc1ccccc1Nc1nc2c(s1)CCc1ccccc1-2	126.8	7.8*	-34.5	164.3*	197.9*	-109.9	267.6*	156.8*	161.4*
CCOc1cccc2cc(-c3csc(NC(=O)CCC(=O)NCCCN4CCC(C)CC4)n3)c(=O)oc12	123.2	5.51*	-25.6	176.0*	152.0*	-56.7	157.0*	126.2	123.6*
Cc1cc(/C=C(\C#N)C(=O)Nc2ccccc2F)c(C)[nH]1	98.1	5.5*	7.4	147.1*	171.6*	-78.9	234.7*	140.8*	116.1*
Cc1ccccc1CSc1ncc(C#N)c(N)n1	92.0	2.19	10.1	2.9	165.7*	-72.6	169.2*	128.3	110.3
COc1ccc(N=C(C)C2=C(O)c3ccccc3C2=O)cc1	74.2	5.43*	29.0	206.1*	164.6*	-72.6	209.4*	103.4	87.6
O=C(Nc1ccc2oc(-c3ccccc3)nc2c1)C1CCCO1 (configuration not stated)	111.6	3.65*	-9.3	146.6*	155.3*	-62.6	182.2*	133.7*	102.2
O=C(NC1=NCCS1)c1ccc(OCC2CCCO2)cc1 (configuration not stated)	83.0	2.39	23.7	85.3	119.5	-21.5	/	/	/
